From PubChem BioAssay
This is a sample that favours compounds with a hit; in the whole collection about 3.5% have one here.
MrgX1 allo act = allosterically activates human MrgX1 receptor signaling. MrgX1-HEK293, Fluo-4 calcium flux, FDSS; stronger effect = higher value. B-score at 10 µM. 310,000 compounds, 0.63% hits. AID 588675;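 active means plate-corrected calcium response at least 3 library SD above typical, normal starting fluorescence, not activating the receptor alone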;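 further: compound read alongside a low EC10 to EC30 dose of BAM8-22 agonist; peak minus trough fluorescence over baseline measured at the second addition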
Target sequence (Q96LB2 whole entry, looked up): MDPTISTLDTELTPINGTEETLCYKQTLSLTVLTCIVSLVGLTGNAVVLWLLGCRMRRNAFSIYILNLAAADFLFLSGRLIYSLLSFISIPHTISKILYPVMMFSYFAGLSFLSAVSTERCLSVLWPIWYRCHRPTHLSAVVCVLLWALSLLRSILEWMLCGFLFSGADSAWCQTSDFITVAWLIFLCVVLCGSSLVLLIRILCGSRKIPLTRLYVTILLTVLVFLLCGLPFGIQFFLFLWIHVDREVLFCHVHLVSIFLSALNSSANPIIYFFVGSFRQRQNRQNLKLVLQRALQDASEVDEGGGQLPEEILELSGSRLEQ
MrgX1 ag = agonists of human MrgX1 receptor. AID 588627. B-score at 10 µM. MrgX1-HEK293 cells, Fluo-4 calcium fluorescence, agonist mode; stronger effect = higher value. 310,000 compounds, 0.44% hits;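 active means calcium response B-score plate-corrected fluorescence ratio at least 3 library SD, with starting fluorescence B-score inside 5 SD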
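Material: MrgX1-expressing HEK293 cells / Dosing: compound as first of three additions / Incubation: overnight seeding, then 1 h dark dye loading / Signal: Fluo-4 NW calcium fluorescence / Evaluation: B-scored fluorescence response ratio / Benchmarks: positive and negative control wells on each plate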
MrgX1 antag = blocks BAM8-22 activation of human MrgX1 receptor. 310,000 compounds, 1.3% hits. B-score at 10 µM. MRGX1-HEK293 calcium flux, Fluo-4, BAM8-22 antagonism; stronger effect = lower value;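 active means calcium-response B-score plate-corrected more than 3 library SD below zero, starting fluorescence within 5 deviations, no agonist response on first addition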;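 further: peak minus trough fluorescence over baseline after final BAM8-22 challenge near maximal dose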
RGS4 act = RGS4 potentiation or activation | B-score at 10 µM | 310,000 compounds, 0.92% hits | HEK293 M3R/inducible RGS4, carbachol calcium flux Fluo4; stronger effect = lower value;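 active means B-score of the integrated calcium signal more than 4 SD below the library mean, with starting fluorescence not abnormally high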;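 further: negative B-score means reduced calcium response which marks RGS4 activation or potentiation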
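Material: M3R-expressing HEK293 line, RGS4 induced by doxycycline | Schedule: Overnight RGS4 induction, 30 min dye load 37 °C, 20 min compound RT | Measured by: Fluo4 fluorescence kinetic imaging of calcium | Read-out: Integrated calcium ratio converted to B score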
RGS4 block = human RGS4 inhibition. AID 463165. B-score at 10 µM. HEK293 M3R/RGS4 inducible, Fluo-4 calcium flux; stronger effect = higher value; triggered by carbachol at its EC20. 310,000 compounds, 0.45% hits;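 active means B-score, a plate-corrected calcium signal, over three deviations above library mean, with baseline fluorescence within five deviations of library mean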;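 further: RGS4 expression induced by doxycycline in cells with stable M3 receptor; B-score is computed from the integrated fluorescence ratio over baseline after carbachol; higher B-score means a larger calcium signal and so more RGS4 inhibition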
Target sequence (P49798 whole entry, looked up): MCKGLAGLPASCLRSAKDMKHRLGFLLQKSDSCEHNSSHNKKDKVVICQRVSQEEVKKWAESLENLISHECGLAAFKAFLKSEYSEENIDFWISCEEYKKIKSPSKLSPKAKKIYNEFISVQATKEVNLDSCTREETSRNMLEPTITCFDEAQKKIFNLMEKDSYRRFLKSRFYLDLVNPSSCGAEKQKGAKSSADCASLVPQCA
The depositor's hits bear a star; i = inactive; . = not tested or not shown.

SMILES	MrgX1 allo act	MrgX1 ag	MrgX1 antag	RGS4 act	RGS4 block
Cc1cccn2c(=O)c3cc(C(=O)NCCc4ccccc4)c(=N)n(Cc4ccco4)c3nc12	i	i	i	-8.6*	i
Cc1nc(-c2nc(-c3c(C(=O)NN)noc3C)cs2)cs1	i	i	-5.9*	i	i
O=S(=O)(/C(=C/c1ccc(C(F)(F)F)cc1)c1nc2ccccc2[nH]1)c1ccccc1	i	i	i	i	22*
CCOC(=O)C(=Cc1c[nH]c2ccc(S(=O)(=O)N(C)C)cc12)C(=O)OCC	6.7*	i	i	i	i
COc1cc(/C=C2\SC(=S)NC2=O)ccc1OS(=O)(=O)c1ccccc1	i	i	-6.1*	i	i
CCCN(CC(=O)Nc1ccccc1OC)C(=O)c1cccc(S(=O)(=O)NCc2ccccc2)c1	i	i	-6.1*	i	i
COc1ccc2oc(C(=O)N3CCN(S(=O)(=O)c4cccc([N+](=O)[O-])c4)CC3)c(C)c2c1	16*	i	i	i	i
CCCNC(=O)CSc1nc2[nH]ncc2c(=O)[nH]1	i	i	i	i	i
O=C(c1cc(COc2ccc(F)cc2Cl)on1)N1CC[C@@H]2CCCC[C@H]2C1	i	i	i	i	i
CCOc1c(Cl)cc(CNc2ccc(S(N)(=O)=O)cc2)cc1OC	i	i	i	i	i
COc1ccc2[nH]cc(/C=C/c3cc[n+](C)cc3)c2c1	i	i	-7.9*	i	i
Cc1ccn2c(=O)nc(SCC(=O)Nc3cc(C)on3)nc2c1	i	i	i	i	i
COC(=O)c1c(NC(=O)Cn2cnc([N+](=O)[O-])n2)sc2c1CCC(C)C2 (stereo not given)	i	i	i	-7.6*	i
O=C(NN1C(=O)/C(=C/c2ccc(O)c(O)c2)SC1=S)c1ccccc1	i	32*	i	i	i
CCOc1ccc(S(=O)(=O)N2CCC(C(=O)N3CCN(c4ccccc4F)CC3)CC2)cc1C	i	i	i	-7.2*	i
Cc1c(C(=O)Nc2ccc(Cl)cc2)c2ccccn2c1C(=O)c1ccc(F)cc1	i	i	i	-9.1*	i
O=C(CCc1ccccc1)Nc1nc2n(n1)C(c1ccc(Cl)cc1)CC(=O)N2 (stereo not given)	i	i	i	i	i
O=c1c2ccc(Cl)cc2nc(-c2cccc(C(F)(F)F)c2)n1O	i	47*	i	i	i
CC(=O)Nc1ccc(OCCOc2ccc(/C=C3\C(=N)N4N=C(C(C)C)SC4=NC3=O)cc2)cc1	i	32*	i	i	i
O=C(CSC1=NCCS1)c1ccc(Cl)cc1	i	i	i	i	i
CCN(CC)C(=O)C(=O)c1cn(CCOc2ccccc2)c2ccccc12	i	i	i	-7.1*	i
CC(O)(C#CCN1CCOCC1)c1ccccc1 (stereo not given)	.	.	.	i	i
CCOc1ccc(C(=O)Nc2cc(-c3nc4ccccc4[nH]3)ccc2C)cc1[N+](=O)[O-]	i	i	i	-7.1*	i
O=[N+]([O-])c1cc(Br)c2nsnc2c1N1CCOCC1	i	59*	i	i	i
N#C/C(=C\c1ccc(-c2ccc(C(=O)O)cc2)o1)C(=O)Nc1ccc(F)cc1	i	i	-4.6*	i	i
SMILES	MrgX1 allo act	MrgX1 ag	MrgX1 antag	RGS4 act	RGS4 block
CSc1ccc(CN(C)C(=O)c2cccc(S(=O)(=O)NCc3ccccc3)c2)cc1	i	i	-5.1*	i	i
COc1cc(/C=C2/C(=O)NN(c3ccc(Cl)c(Cl)c3)C2=O)cc([N+](=O)[O-])c1O	i	i	i	i	i
O=C(CSc1nc2ccccc2[nH]1)NCC1CCCO1 (stereo not given)	i	i	i	i	i
Cc1cccc(-n2c(C)cc(C=C3C(=O)c4ccccc4C3=O)c2C)c1	i	i	i	-10*	i
Cc1[nH]c2ccccc2c1/C=N/NC(N)=S	i	i	i	i	i
Cc1ccc(C2C=C(c3ccccc3)Nc3ncnn32)cc1 (stereo not given)	7.8*	i	i	i	i
CCc1ccc(-c2cc(C)no2)cc1S(=O)(=O)N1CCN(c2ccccc2)CC1	i	i	i	i	i
CCCCC1=CC2=C(c3ccco3)C(=O)C(C)(OC(=O)c3ccc(OC)cc3)C(=O)C2=CN1Cc1ccc2c(c1)OCO2 (stereo not given)	i	i	i	i	i
CCn1nnnc1SCC(=O)c1cccc(OC)c1	i	i	i	i	i
COc1ccc2[nH]c3c(c2c1)CCNC3c1ccc([N+](=O)[O-])o1 (stereo not given)	i	i	-5.6*	i	i
COc1ccc(C(=O)C2CCCN(S(=O)(=O)C(C)C)C2)c(C)c1 (stereo not given)	i	i	i	-7.6*	i
CC1=NN(C(=O)COc2cc(C)ccc2C(C)C)C(O)(c2ccccc2)C1 (stereo not given)	8*	i	i	i	i
CCN(CC)CCNC(=O)c1ccc(NC(=O)c2cccc(S(=O)(=O)N3c4ccccc4CC3C)c2)cc1 (stereo not given)	i	i	i	-8.4*	i
Cc1ccc(NC(=O)c2ccccc2Br)cc1S(=O)(=O)N(C)C	i	i	i	i	i
Cc1ccc(C(=O)N2CCCC(CCC(=O)N3CCN(c4ccccn4)CC3)C2)cn1 (stereo not given)	i	i	i	i	i
COc1cc(N2CCCC2)c(OC)cc1/C=C(/C#N)c1cccc(F)c1	i	i	-11*	i	i
O=C(/C=C/c1cccs1)N1CCC2(CC1)Oc1ccc(F)cc1C(=O)C21CC(c2ccc(Cl)cc2)=NO1 (stereo not given)	i	i	-4.5*	i	i
Cc1nc(SCC(=O)O)c2oc3ccccc3c2n1	i	i	i	i	i
Cc1c(C)c2ccc(OCC(=O)NCCN3CCOCC3)c(C)c2oc1=O	i	i	i	i	i
Cc1ccc(S(=O)(=O)N2[C@@H](c3ccccc3F)C(C(=O)O)=CC[C@H]2c2cccc(C)c2)cc1	11*	i	i	.	.
NS(=O)(=O)c1ccc(Oc2ccc(S(N)(=O)=O)cc2)cc1	i	i	i	i	i
COc1ccccc1-n1c2c(cc(C(=O)N3CCC(C)CC3)c1=O)C(=O)CC(C)(C)C2	8.6*	i	i	i	i
Cc1ccc(-n2cc(CN3CCCN(C=O)CC3)c(-c3ccc(F)cc3)n2)cc1	11*	i	i	i	i
